In series [1] the test system is Trypanosoma cruzi. As to the kind of experiment: Antiparasitic activity against Trypanosoma cruzi Y epimastigote. The format is functional, organism-based. The method in brief: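 Y-strain epimastigotes (1×10^5 cells) grown in BHI with hemin, folic acid and 5% heat-inactivated FCS at 28 °C, with or without compound. DMSO final was 0.05%, and controls contained the same DMSO. After 7 days, live parasites were counted directly in a Neubauer chamber. IC50 is the mean of triplicate experiments.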

Series [2] in a line: Cytotoxicity against mouse macrophages after 72 hrs. The settings on record: read-out: LD50. The format is cell-based, Macrophage. The method in brief:
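Murine peritoneal macrophages seeded at 1.10⁶ cells/well in RPMI with 10% FCS and allowed to attach 24 h at 37 °C. Exposed 72 h to compounds in DMSO (final solvent at most 0.05%). Washed with PBS, trypan blue added (final 0.01%), and 200 cells counted in a Neubauer chamber for membrane permeability. IC50 is the mean of triplicate experiments.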

Series [3] concerns Trypanosoma cruzi. As to the kind of experiment: Antiparasitic activity against Trypanosoma cruzi Y trypomastigotes. The format is functional, organism-based.
For series [4], the system named is Trypanosoma cruzi. As to the kind of experiment: Antiparasitic activity against Trypanosoma cruzi Y amastigotes. The format is functional, organism-based. The method in brief: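 Resident peritoneal macrophages from uninfected BALB/c mice, once adhered, infected with T. cruzi metacyclic trypomastigotes at 10:1 parasite/macrophage for 1 h at 37 °C, 5% CO2. Free parasites washed off with PBS, then 72 h with compound at […]. Methanol-fixed, Giemsa-stained. 200 cells counted in triplicate for % infected cells, amastigotes per macrophage and endocytic index.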

Turning to `O=[N+]([O-])c1cc2c(cc1/C=C/c1sc(Nc3ccccc3)n[n+]1-c1ccccc1)OCO2`, in series [1], the IC50 was found to be 0.64 µM. Besides, in series [2], the CC50 at 72 h came out at 1.08 µM. In turn, `c1ccc(Nc2n[n+](-c3ccccc3)c(CCCCc3ccc4c(c3)OCO4)s2)cc1` returned an IC50 in series [1] of 31.5 µM.

`O=[N+]([O-])c1cc2c(cc1CCc1sc(Nc3ccccc3)n[n+]1-c1ccccc1)OCO2` gave an IC50 in series [1] of 40.8 µM.

Turning to `c1ccc(Nc2n[n+](-c3ccccc3)c(CCc3ccc4c(c3)OCO4)s2)cc1`, it took 83.4 µM to reach half-maximal inhibition in series [1] (IC50).

Take `O=[N+]([O-])c1cc2c(cc1-c1sc(Nc3ccccc3)n[n+]1-c1ccccc1)OCO2`: 13.4 µM corresponded to half-maximal inhibition in series [1] (IC50). For the same compound, in series [2], the CC50 at 72 h amounted to 6.62 µM. As for `c1ccc(Nc2n[n+](-c3ccccc3)c(-c3ccc4c(c3)OCO4)s2)cc1`, it took 113 µM to reach half-maximal inhibition in series [1] (IC50).

In the case of `O=[N+]([O-])c1cc2c(cc1CCCCc1sc(Nc3ccccc3)n[n+]1-c1ccccc1)OCO2`, the IC50 in series [1] was determined as 45.2 µM. Regarding `C(/C=C/c1sc(Nc2ccccc2)n[n+]1-c1ccccc1)=C\c1ccc2c(c1)OCO2`, the IC50 in series [1] was 10.8 µM; in series [3] it was 6.7 µM; in series [4], 1.35 µM. Further, the CC50 at 72 h in series [2] is 38.6 µM. For the compound `C(=C\c1sc(Nc2ccccc2)n[n+]1-c1ccccc1)/c1ccc2c(c1)OCO2`, inhibition in series [1] was half-maximal at 4.13 µM (IC50). Besides, in series [2], the CC50 at 72 h was 1.95 µM.

As for `O=C(Cn1ccnc1[N+](=O)[O-])NCc1ccccc1` [BENZNIDAZOLE], the IC50 in series [3] stood at 6.61 µM; in series [4], 2.51 µM. Consider `O=C(/C=C/C=C/c1ccc2c(c1)OCO2)N1CCCCC1` [PIPERINE], for which the IC50 was found to be 7.31 µM in series [1] and 4.91 µM in series [4]. Besides, the CC50 at 72 h in series [2] came to 20 µM.

For the origin of these results see ChEMBL document CHEMBL1143978, “Novel 1,3,4-thiadiazolium-2-phenylamine chlorides derived from natural piperine as trypanocidal agents: chemical and biological studies” (Bioorg Med Chem, 2008).
